In ChEMBL document CHEMBL3045743, “Synthesis and herbicidal activity of isoindoline-1,3-dione substituted benzoxazinone derivatives containing a carboxylic ester group” (J Agric Food Chem, 2009):

Columns and labels:
Gossypium [1] = test: Phytotoxicity against Gossypium (cotton) assessed as growth inhibition at 75 g.a.i/ha pre-emergent application measured after 15 days by greenhouse crop selectivity assay; type: organism-based; details: in vivo, other, 360 h
Outline: (§1)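 Pre-emergence greenhouse crop selectivity test on pot-grown plants in clay soil (pH 6.5, 1.7% organic matter, 37.5% clay, CEC 12.9 cmol/kg). Stock solutions were diluted with water and applied at 300, 150, 75 or 37.5 g a.i./ha, in triplicate. After 15 days, phytotoxicity was scored visually against untreated controls as % crop growth inhibition, averaged over the triplicates.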

Echinochloa crus-galli [2] = test: Post-emergence herbicidal activity against Echinochloa crus-galli (barnyard grass) assessed as growth inhibition at 15 g.a.i./ha applied at one-leaf stage measured after 15 days; type: functional; details: 360 h, read-out: GI
Outline: (§2)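 Pot-grown weeds sown 5 mm deep in greenhouse clay soil (pH 6.5, 1.7% organic matter, CEC 12.9 cmol/kg) at 22-25 °C. Stock diluted with water and sprayed post-emergence: dicots at 2-leaf stage, monocots at 1-leaf stage. Untreated and DMF solvent controls were included. % growth inhibition was scored visually versus untreated controls after 15 days. Triplicates averaged.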

Oryza sativa = test: Phytotoxicity against Oryza sativa (rice) assessed as growth inhibition at 7.5 to 60 g.a.i/ha post-emergent application measured after 15 days by greenhouse crop selectivity assay; type: organism-based, L.; details: in vivo, other, 360 h
Outline: (§3)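 Postemergence crop selectivity test on pot-grown plants in a greenhouse, in clay soil (pH 6.5, 1.7% organic matter, CEC 12.9 cmol/kg). Stock was diluted with water and sprayed at 60, 30, 15 or 7.5 g a.i./ha, in triplicate. Growth inhibition was rated visually against untreated controls after 15 days and given as the triplicate mean percentage.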

Glycine max [3] = test: Phytotoxicity against Glycine max (soybean) assessed as growth inhibition at 150 g.a.i/ha pre-emergent application measured after 15 days by greenhouse crop selectivity assay; type: organism-based; details: in vivo, other, 360 h; outline: as §1
Glycine max [4] = test: Phytotoxicity against Glycine max (soybean) assessed as growth inhibition at 7.5 to 60 g.a.i/ha post-emergent application measured after 15 days by greenhouse crop selectivity assay; type: organism-based; details: in vivo, other, 360 h; outline: as §3
Digitaria sanguinalis [5] = test: Pre-emergence herbicidal activity against Digitaria sanguinalis (hairy crabgrass) assessed as growth inhibition at 7.5 g.a.i./ha applied 24 hr after seeds were sown measured after 15 days; type: functional; details: read-out: GI
Outline: (§4)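 Weeds sown 5 mm deep in pots of greenhouse clay soil (pH 6.5, 37.5% clay, CEC 12.9 cmol/kg) and grown at 22-25 °C. Water-diluted formulation was applied pre-emergence 24 h after sowing. Untreated and DMF solvent controls were included. Growth inhibition was visually rated in % against untreated controls after 15 days, as the mean of triplicates.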

Abutilon theophrasti [6] = test: Pre-emergence herbicidal activity against Abutilon theophrasti (velvetleaf) assessed as growth inhibition at 7.5 g.a.i./ha applied 24 hr after seeds were sown measured after 15 days; type: functional; details: read-out: GI; outline: as §4
Digitaria sanguinalis [7] = test: Post-emergence herbicidal activity against Digitaria sanguinalis (hairy crabgrass) assessed as growth inhibition at 7.5 g.a.i./ha applied at one-leaf stage measured after 15 days; type: functional; details: 360 h, read-out: GI; outline: as §2
[8] = Phytotoxicity against Oryza sativa (rice) assessed as growth inhibition at 37.5 g.a.i/ha pre-emergent application measured after 15 days by greenhouse crop selectivity assay; type: organism-based, L.; details: in vivo, 37.5 g.a.i/ha, read-out: GI; outline: as §1
Amaranthus spinosus = test: Post-emergence herbicidal activity against Amaranthus spinosus assessed as growth inhibition at 15 g.a.i./ha applied at two-leaf stage measured after 15 days; type: functional; details: 360 h, read-out: GI; outline: as §2
Glycine max [9] = test: Phytotoxicity against Glycine max (soybean) assessed as growth inhibition at 75 g.a.i/ha pre-emergent application measured after 15 days by greenhouse crop selectivity assay; type: organism-based; details: in vivo, other, 360 h; outline: as §1
Zea mays = test: Phytotoxicity against Zea mays (maize) assessed as growth inhibition at 150 g.a.i/ha pre-emergent application measured after 15 days by greenhouse crop selectivity assay; type: organism-based; details: in vivo, other, 360 h; outline: as §1
Digitaria sanguinalis [10] = test: Post-emergence herbicidal activity against Digitaria sanguinalis (hairy crabgrass) assessed as growth inhibition at 75 g.a.i./ha applied at one-leaf stage measured after 15 days; type: functional; details: 360 h, read-out: GI; outline: as §2
[11] = Phytotoxicity against Oryza sativa (rice) assessed as growth inhibition at 75 g.a.i/ha pre-emergent application measured after 15 days by greenhouse crop selectivity assay; type: organism-based, L.; details: in vivo, 75 g.a.i/ha, read-out: GI; outline: as §1
Setaria viridis [12] = test: Pre-emergence herbicidal activity against Setaria viridis (green foxtail) assessed as growth inhibition at 7.5 g.a.i./ha applied 24 hr after seeds were sown measured after 15 days; type: functional; details: read-out: GI
Outline: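 Secondary pre-emergence test run at 7.5, 15 and 37.5 g a.i./ha on pot-grown weeds in a greenhouse at 22-25 °C. Seeds sown 5 mm deep in clay soil (pH 6.5, 1.7% organic matter, CEC 12.9 cmol/kg). Stock diluted with water and applied 24 h after sowing. Done in triplicate; visual % growth inhibition vs untreated after 15 days, averaged.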

Abutilon theophrasti [13] = test: Post-emergence herbicidal activity against Abutilon theophrasti (velvetleaf) assessed as growth inhibition at 37.5 g.a.i./ha applied at two-leaf stage measured after 15 days; type: functional; details: 360 h, read-out: GI; outline: as §2
Chenopodium album [14] = test: Post-emergence herbicidal activity against Chenopodium album assessed as growth inhibition at 7.5 g.a.i./ha applied at two-leaf stage measured after 15 days; type: functional; details: 360 h, read-out: GI; outline: as §2
Abutilon theophrasti [15] = test: Post-emergence herbicidal activity against Abutilon theophrasti (velvetleaf) assessed as growth inhibition at 7.5 g.a.i./ha applied at two-leaf stage measured after 15 days; type: functional; details: 360 h, read-out: GI; outline: as §2
Echinochloa crus-galli [16] = test: Pre-emergence herbicidal activity against Echinochloa crus-galli (barnyard grass) assessed as growth inhibition at 7.5 g.a.i./ha applied 24 hr after seeds were sown measured after 15 days; type: functional; details: read-out: GI; outline: as §4
Abutilon theophrasti [17] = test: Post-emergence herbicidal activity against Abutilon theophrasti (velvetleaf) assessed as growth inhibition at 75 g.a.i./ha applied at two-leaf stage measured after 15 days; type: functional; details: 360 h, read-out: GI; outline: as §2
Echinochloa crus-galli [18] = test: Post-emergence herbicidal activity against Echinochloa crus-galli (barnyard grass) assessed as growth inhibition at 7.5 g.a.i./ha applied at one-leaf stage measured after 15 days; type: functional; details: 360 h, read-out: GI; outline: as §2
Setaria viridis [19] = test: Post-emergence herbicidal activity against Setaria viridis (green foxtail) assessed as growth inhibition at 75 g.a.i./ha applied at one-leaf stage measured after 15 days; type: functional; details: 360 h, read-out: GI; outline: as §2
Chenopodium album [20] = test: Post-emergence herbicidal activity against Chenopodium album assessed as growth inhibition at 75 g.a.i./ha applied at two-leaf stage measured after 15 days; type: functional; details: 360 h, read-out: GI; outline: as §2
Echinochloa crus-galli [21] = test: Pre-emergence herbicidal activity against Echinochloa crus-galli (barnyard grass) assessed as growth inhibition at 75 g.a.i./ha applied 24 hr after seeds were sown measured after 15 days; type: functional; details: read-out: GI; outline: as §4
Echinochloa crus-galli [22] = test: Pre-emergence herbicidal activity against Echinochloa crus-galli (barnyard grass) assessed as growth inhibition at 15 g.a.i./ha applied 24 hr after seeds were sown measured after 15 days; type: functional; details: read-out: GI; outline: as §4
Arachis hypogaea = test: Phytotoxicity against Arachis hypogaea (peanut) assessed as growth inhibition at 300 g.a.i/ha pre-emergent application measured after 15 days by greenhouse crop selectivity assay; type: organism-based; details: in vivo, other, 360 h; outline: as §1
Gossypium [23] = test: Phytotoxicity against Gossypium (cotton) assessed as growth inhibition at 150 g.a.i/ha pre-emergent application measured after 15 days by greenhouse crop selectivity assay; type: organism-based; details: in vivo, other, 360 h; outline: as §1
Triticum aestivum = test: Phytotoxicity against Triticum aestivum (wheat) assessed as growth inhibition at 7.5 to 60 g.a.i/ha post-emergent application measured after 15 days by greenhouse crop selectivity assay; type: organism-based; details: in vivo, other, 360 h; outline: as §3

Structure (SMILES) | growth inhibition (GI) (Gossypium [1]) | inhibition of growth at 15 g/ha (Echinochloa crus-galli [2]) [%] | Activity (Oryza sativa) | growth inhibition (GI) (Glycine max [3]) | Activity (Glycine max [4]) | inhibition of growth at 7.5 g/ha (Digitaria sanguinalis [5]) [%] | inhibition of growth at 7.5 g/ha (Abutilon theophrasti [6]) [%] | inhibition of growth at 7.5 g/ha (Digitaria sanguinalis [7]) [%] | inhibition at 360 h [8] [%] | inhibition of growth at 15 g/ha (Amaranthus spinosus) [%] | growth inhibition (GI) (Glycine max [9]) | growth inhibition (GI) (Zea mays) | inhibition of growth at 75 g/ha (Digitaria sanguinalis [10]) [%] | inhibition at 360 h [11] [%] | inhibition of growth at 7.5 g/ha (Setaria viridis [12]) [%] | inhibition of growth at 37.5 g/ha (Abutilon theophrasti [13]) [%] | inhibition of growth at 7.5 g/ha (Chenopodium album [14]) [%] | inhibition of growth at 7.5 g/ha (Abutilon theophrasti [15]) [%] | inhibition of growth at 7.5 g/ha (Echinochloa crus-galli [16]) [%] | inhibition of growth at 75 g/ha (Abutilon theophrasti [17]) [%] | also measured
COC(=O)C(C)N1C(=O)C(C)Oc2cc(F)c(N3C(=O)C4=C(CCCC4)C3=O)cc21 (stereo unspecified) | Not Active | 30 | Toxic | Not Active | Toxic | 0 | 50 | 10 | > 10 | 100 | Not Active | Not Active | > 80 | > 10 | 0 | 100 | 100 | 100 | 0 | > 80 | inhibition of growth at 7.5 g/ha (Echinochloa crus-galli [18]): 10%; inhibition of growth at 75 g/ha (Setaria viridis [19]): > 80%; inhibition of growth at 75 g/ha (Chenopodium album [20]): > 80%; inhibition of growth at 75 g/ha (Echinochloa crus-galli [21]): > 80%; inhibition of growth at 15 g/ha (Echinochloa crus-galli [22]): 10%; growth inhibition (GI) (Arachis hypogaea): Not Active; growth inhibition (GI) (Gossypium [23]): Not Active; Activity (Triticum aestivum): Toxic
CCOC(=O)C(C)N1C(=O)C(C)Oc2cc(F)c(N3C(=O)C4=C(CCCC4)C3=O)cc21 (stereo unspecified) | Not Active | 30 | Toxic | Not Active | Toxic | 0 | 0 | 20 | > 10 | 100 | Not Active | Not Active | > 80 | > 10 | 0 | 100 | 100 | 100 | 0 | > 80 | inhibition of growth at 7.5 g/ha (Echinochloa crus-galli [18]): 10%; inhibition of growth at 75 g/ha (Setaria viridis [19]): > 80%; inhibition of growth at 75 g/ha (Chenopodium album [20]): > 80%; inhibition of growth at 75 g/ha (Echinochloa crus-galli [21]): > 80%; inhibition of growth at 15 g/ha (Echinochloa crus-galli [22]): 10%; growth inhibition (GI) (Arachis hypogaea): Not Active; growth inhibition (GI) (Gossypium [23]): Not Active; Activity (Triticum aestivum): Toxic
